In ChEMBL document CHEMBL1145922, “1,2-benzisoxazole phosphorodiamidates as novel anticancer prodrugs requiring bioreductive activation” (J Med Chem, 2003):

Legend:
[1] = species: Rattus norvegicus; experiment: Metabolic stability after incubation for 30 minutes in rat liver in hypoxic condition in presence of NADPH; assay type: functional
Method in brief: (§1)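 Phenobarbital-induced rat liver S-9 fraction, substrate 2.5 mM final, with 5 mM NADPH or no cofactor, 30 min at 37 °C, oxic or nitrogen-purged (hypoxic). Quenched with ice-cold methanol and centrifuged; supernatant analysed by TLC densitometry (ethyl acetate/ethanol eluent) for unchanged parent, reported as % remaining, mean ± SD of three experiments.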

[2] = species: Rattus norvegicus; experiment: Alkylating Activity after incubation for 30 minutes in rat liver in oxic condition in absence of NADPH; assay type: functional, organism-based
Method in brief: (§2)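 Phenobarbital-induced rat liver S-9 fraction (17.9 or 18.2 mg/mL protein), substrate 2.5 mM final (added in methanol/water 50:50), NADPH 5 mM or no cofactor, 30 min at 37 °C. Hypoxic samples purged with nitrogen 15–20 min in sealed vials. Stopped with ice-cold methanol, proteins removed; alkylating activity by NBP assay, absorbance at 542 nm, mean of two experiments.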

[3] = species: Rattus norvegicus; experiment: Metabolic stability after incubation for 30 minutes in rat liver in oxic condition in presence of NADPH; assay type: functional; method in brief: as §1
[4] = test system: V79; experiment: In vitro cytotoxicity against Chinese hamster lung (V-79 cells) fibroblast determined using sulforhodamine B (SRB) assay; assay type: functional, cell-based; conditions: Cricetulus griseus
Method in brief: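 V-79 Chinese hamster lung fibroblasts, about 15×10^3 cells/well, preincubated 24 h, then drug at eight concentrations for 48 h, aerobic. Fixed with cold TCA, stained with 0.4% SRB, dye solubilized in 10 mM Tris, read at 564 nm. % growth versus untreated control; first-order decay fit gives IC50. Triplicates, three experiments, mean ± SD.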

[5] = species: Rattus norvegicus; experiment: Alkylating Activity after incubation for 30 minutes in rat liver in Hypoxic condition in absence of NADPH; assay type: functional, organism-based; method in brief: as §2
[6] = species: Rattus norvegicus; experiment: Metabolic stability after incubation for 30 minutes in rat liver in hypoxic condition in absence of NADPH; assay type: functional; method in brief: as §1
[7] = species: Rattus norvegicus; experiment: Metabolic stability after incubation for 30 minutes in rat liver in oxic condition in absence of NADPH; assay type: functional; method in brief: as §1
[8] = species: Rattus norvegicus; experiment: Alkylating Activity after incubation for 30 minutes in rat liver in Hypoxic condition in presence of NADPH; assay type: functional, organism-based; method in brief: as §2
[9] = species: Rattus norvegicus; experiment: Alkylating Activity after incubation for 30 minutes in rat liver in oxic condition in presence of NADPH; assay type: functional, organism-based; method in brief: as §2

Q: `COc1ccc2c(CCOP(N)(=O)N(CCCl)CCCl)noc2c1` (stereo unspecified) was tested. Which Compound remaining [1] did it give?
A: 45%

Q: And the Absorbance [2]?
A: 0.32

Q: And the Compound remaining [3]?
A: 46%

Q: What about the IC50 [4] of the same compound?
A: 241 µM

Q: And the Absorbance [5]?
A: 0.42

Q: What about the Compound remaining [6] of the same compound?
A: 79%

Q: What about the Compound remaining [7] of the same compound?
A: 78%

Q: And the Absorbance [8]?
A: 2.35

Q: And the Absorbance [9]?
A: 2.31

Q: What does the source list for `NP(=O)(OCCc1noc2ccc([N+](=O)[O-])cc12)N(CCCl)CCCl` (stereo unspecified)?
A: Compound remaining [1]: 1%; Compound remaining [3]: 1%; IC50 [4]: 311 µM; Absorbance [5]: 0.85; Compound remaining [6]: 76%; Compound remaining [7]: 79%; Absorbance [8]: 2.23

Q: With `NP(=O)(OCCc1noc2ccccc12)N(CCCl)CCCl` (stereo unspecified) as the compound, how does the Compound remaining [1] read?
A: 34%

Q: And the Absorbance [2]?
A: 0.26

Q: What about the Compound remaining [3] of the same compound?
A: 33%

Q: And the IC50 [4]?
A: 411 µM

Q: What about the Absorbance [5] of the same compound?
A: 0.38

Q: And the Compound remaining [6]?
A: 98%

Q: What about the Compound remaining [7] of the same compound?
A: 97%

Q: And the Absorbance [8]?
A: 2.02

Q: And the Absorbance [9]?
A: 1.97

Q: For `CCc1noc2ccccc12`, which IC50 [4] is on record?
A: > 2000 µM
